Source: ChEMBL document CHEMBL4196106, “From Naproxen Repurposing to Naproxen Analogues and Their Antiviral Activity against Influenza A Virus” (J Med Chem, 2018)
Calls of active or inactive are those of the source. No cut-off for these calls is given here.

How the values were obtained:
[1] = system: MDCK; test: Inhibition of nucleoprotein/polymerase acidic protein (1 to 27 residues) interaction in Influenza A virus (A/WSN/1933 (H1N1)) infected in MDCK cells by Western blot analysis; type: cell-based
Outline: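 MDCK cells were infected with A/WSN/33 at MOI 2 for 18 h and lysed in PBS with protease inhibitors and 0.5% NP40 by freezing; nucleic acids were not digested. Streptavidin beads loaded with 250 µM biotinylated PA(1-27) were incubated with the lysate 18 h at 4 °C, with or without compound. Bound NP was detected by anti-NP monoclonal western blot.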

[2] = system: Influenza A virus; test: Stabilization of Influenza A virus nucleoprotein assessed as melting temperature at 5 to 15 uM measured for 5 mins
Outline: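 Recombinant NP, over 80% monomeric, was used at 5–15 µM with compound at a 1:1 ratio in 20 mM Tris pH 7.4, 50 mM NaCl. Mean size was followed by dynamic light scattering (10 scans over 5 min per point) while heating at 1 °C/min up to 70–80 °C. Tm was taken from the maximum of the first-derivative curve, and analyses were done in triplicate.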

[3] = Binding affinity to biotin labelled Influenza A virus nucleoprotein by surface plasmon resonance analysis
[4] = system: Influenza A virus; test: Antiviral activity against Influenza A virus (A/Udorn/1972 (H3N2)) infected in MDCK cells at MOI of 10^-3 assessed as decrease in viral load after 18 hrs by crystal violet staining-based plaque assay; type: functional, organism-based
[5] = system: A549; test: Downregulation of COX2 level in human A549 cells infected with Influenza A virus at MOI of 2 at 100 uM after 18 hrs in presence of gamma-ATP by immunofluorescence analysis; type: cell-based; conditions: a549, 18 h
Outline: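 A549 cells were pretreated with compound for 30 min, then either infected with IAV at MOI 2 for 18 h or activated with 100 µM γ-ATP for 1 h with or without compound. Cells were fixed in 3% PFA and permeabilised with 0.1% triton. COX2 was immunostained overnight with a primary antibody and detected with an Alexa 647 secondary.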

[6] = system: Influenza A virus; test: Antiviral activity against Influenza A virus (A/Udorn/1972 (H3N2)) infected in MDCK cells at MOI of 2 assessed as decrease in viral load after 18 hrs by immunofluorescence analysis; type: functional, organism-based
Outline: (§1)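 MDCK or A549 cells, 0.32 x 10^6 per well, were held 24 h serum-free to 80% confluence and then infected at MOI 2. Compound (0.1–500 µM) or vehicle was added right after virus adsorption. At 18 h, viral NP was read by immunofluorescence and corrected for cell number by DAPI. Runs were in triplicate, repeated at least twice, and IC50 came from a dose-response fit.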

[7] = system: Influenza A virus; test: Antiviral activity against Influenza A virus (A/Puerto Rico/8/1934(H1N1)) infected in C57BL/6J mouse assessed as survival at 1 to 8 mg/mouse/day, ip qd treated up to day 2 starting at 5 to 10 mins post infection measured at day 12 relative to control; type: functional
Outline: (§2)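 Intranasal A/PR/8/34 challenge at 500 PFU in female C57BL/6J mice, 5–6 weeks old, under ketamine/xylazine. Dosing was i.p. once daily on days 0, 1 and 2, starting 5–10 min post-inoculation; 1 mg/mouse is 50 mg/kg and 8 mg/mouse is 400 mg/kg. There were 10 mice per group, with saline vehicle. Survival and body weight were scored daily, with 20% weight loss as the mortality endpoint.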

[8] = Selectivity index, ratio of CC50 for MDCK cells to IC50 for Influenza A virus (A/WSN/1933(H1N1)) infected in MDCK cells at MOI of 10^-3 after 48 hrs; type: toxicity, cell-based; conditions: dog, read-out: Ratio CC50/IC50
[9] = target: PA/PB1 (Influenza A virus (A/Puerto Rico/8/1934(H1N1)), UniProt P03431+P03433); test: Binding affinity to biotin labelled Influenza A virus polymerase acidic protein (1 to 27 residues) by surface plasmon resonance analysis; type: protein assay
Outline: (§3)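 Biotinylated PA(1-27) was captured on the chip at about 1500 RU, with a scrambled peptide on the same chip at similar RU. NP (12–2500 nM), alone or as NP-DNA complex, was injected with or without compound up to 50 µM. Running buffer was 20 mM Tris-HCl pH 7.4, 300 mM NaCl, 0.005% P20, at 25 °C and 30 µl/min. Regeneration used guanidinium chloride then 10 mM NaOH.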

[10] = system: Influenza A virus; test: Antiviral activity against Influenza A virus (A/WSN/1933(H1N1)) infected in MDCK cells at MOI of 10^-3 assessed as decrease in viral load after 48 hrs by crystal violet staining-based plaque assay; type: functional, organism-based
Outline: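 Serum-starved MDCK cells, 0.32 x 10^6 per well, were infected with A/WSN/33 at MOI 10^-3 (multi-cycle). Compound (0.1–500 µM) or vehicle was added immediately after adsorption. After 48 h, titres in clarified supernatant were read by plaque assay with crystal violet. Runs were in triplicate, repeated at least twice, and IC50 came from a dose-response fit.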

[11] = system: Influenza A virus; test: Antiviral activity against Influenza A virus (A/Puerto Rico/8/1934(H1N1)) infected in C57BL/6J mouse assessed as increase in mouse survival at 8 mg/mouse/day, ip qd treated up to day 2 starting at 5 to 10 mins post infection measured at day 12; type: functional, organism-based; outline: as §2
[12] = system: Influenza A virus; test: Antiviral activity against Influenza A virus (A/Puerto Rico/8/1934(H1N1)) infected in C57BL/6J mouse assessed as decrease in viral load in bronchoalveolar lavage at 1 mg/mouse/day, ip qd treated up to day 2 starting at 5 to 10 mins post infection relative to control; type: functional
Outline: (§4)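 Female C57BL/6J mice, 5–6 weeks old, were anaesthetised with ketamine/xylazine (43/5 mg/kg) and inoculated intranasally with A/PR/8/34 at 500 PFU. Treatment was i.p. once daily on days 0, 1 and 2, starting 5–10 min after inoculation; 1 mg/mouse is 50 mg/kg and 8 mg/mouse is 400 mg/kg. BAL infectious titre was measured by plaque assay against saline-treated mice.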

[13] = system: Influenza A virus; test: Antiviral activity against Influenza A virus (A/Puerto Rico/8/1934(H1N1)) infected in ip dosed C57BL/6J mouse assessed as increase in mouse survival administered once daily treated up to day 2 starting at 5 to 10 mins post infection; type: functional, organism-based; outline: as §2
[14] = (§5) Inhibition of Influenza A virus nucleoprotein/polymerase acidic protein (1 to 27 residues) complex formation in presence of DNA by surface plasmon resonance analysis; outline: as §3
[15] = system: Influenza A virus; test: as §5; outline: as §3
[16] = Binding affinity to Influenza A virus nucleoprotein by surface plasmon resonance analysis
[17] = Selectivity index, ratio of CC50 for MDCK cells to IC50 for pandemic Influenza A virus (A/Netherlands/602/09(H1N1)) infected in MDCK cells at MOI of 10^-3 after 18 hrs; type: toxicity, cell-based; conditions: dog, read-out: Ratio CC50/IC50
[18] = Safety index, ratio of compound CC50 to naproxen CC50 for MDCK cells by MTT assay; type: ADME, cell-based, Canis lupus familiaris; conditions: dog
[19] = system: Influenza A virus; test: Antiviral activity against Influenza A virus (A/Puerto Rico/8/1934(H1N1)) infected in C57BL/6J mouse assessed as recovery of weight loss at 1 mg/mouse/day, ip qd treated up to day 2 starting at 5 to 10 mins post infection measured up to day 12 relative to control; type: functional; outline: as §2
[20] = Selectivity index, ratio of CC50 for human A549 cells to IC50 for Influenza A virus (A/Udorn/1972 (H3N2)) after 18 hrs; type: toxicity; conditions: read-out: Ratio CC50/IC50
[21] = system: Influenza A virus; test: Stabilization of Influenza A virus nucleoprotein assessed as melting temperature at 5 to 15 uM measured for 10 mins
[22] = system: Influenza A virus; test: Antiviral activity against Influenza A virus (A/Puerto Rico/8/1934(H1N1)) infected in C57BL/6J mouse assessed as recovery of weight loss at 8 mg/mouse/day, ip qd […] starting at 5 to 10 mins post infection measured up to day 12; type: functional, organism-based
[23] = system: Influenza A virus; test: Antiviral activity against Influenza A virus (A/Puerto Rico/8/1934(H1N1)) infected in C57BL/6J mouse assessed as decrease in viral load in bronchoalveolar lavage at 8 mg/mouse/day, ip qd treated up to day 2 starting at 5 to 10 mins post infection relative to control; type: functional; outline: as §4
[24] = system: Influenza A virus; test: Antiviral activity against Influenza A virus (A/Udorn/1972 (H3N2)) infected in human A549 cells assessed as decrease in viral load after 18 hrs by immunofluorescence analysis; type: functional, organism-based; conditions: A549, 18 h; outline: as §1
[25] = system: Influenza A virus; test: Antiviral activity against pandemic Influenza A virus (A/Netherlands/602/09(H1N1)) infected in MDCK cells at MOI of 10^-3 assessed as decrease in viral load after 18 hrs by immunofluorescence analysis; type: functional, organism-based
[26] = system: Influenza A virus; test: Antiviral activity against Influenza A virus (A/Udorn/1972 (H3N2)) infected in MDCK cells at MOI of 0.2 assessed as decrease in viral load after 18 hrs by immunofluorescence analysis; type: functional, organism-based
[27] = system: Influenza A virus; test: Inhibition of Influenza A virus nucleoprotein/polymerase acidic protein (1 to 27 residues) complex formation at 100 nM by surface plasmon resonance analysis; outline: as §3
[28] = Selectivity index, ratio of CC50 for MDCK cells to IC50 for Influenza A virus (A/Udorn/1972 (H3N2)) infected in MDCK cells at MOI of 2 after 18 hrs; type: toxicity, cell-based; conditions: dog, read-out: Ratio CC50/IC50
[29] = system: Influenza A virus; test: Antiviral activity against Influenza A virus (A/WSN/1933(H1N1)) infected in MDCK cells at MOI of 2 assessed as decrease in viral load after 18 hrs by immunofluorescence analysis; type: functional, organism-based; outline: as §1
[30] = Selectivity index, ratio of CC50 for MDCK cells to IC50 for Influenza A virus (A/WSN/1933(H1N1)) infected in MDCK cells at MOI of 2 after 18 hrs; type: toxicity, cell-based; conditions: dog, read-out: Ratio CC50/IC50
[31] = system: Influenza A virus; test: Potency index, ratio of naproxen IC50 to compound IC50 for Influenza A virus (A/WSN/1933(H1N1)) infected in MDCK cells at MOI of 2 after 18 hrs by immunofluorescence analysis; type: functional
[32] = system: Influenza A virus; test: Antiviral activity against Influenza A virus (A/Puerto Rico/8/1934(H1N1)) infected in C57BL/6J mouse assessed as recovery of weight loss at 8 mg/mouse/day, ip qd treated up to day 2 starting at 5 to 10 mins post infection measured up to day 12 relative to control; type: functional; outline: as §2
[33] = system: Influenza A virus; conditions: 50 uM
[34] = Cytotoxicity against human A549 cells assessed as reduction in cell viability after 48 hrs by MTT assay; type: cell-based
Outline: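 Cells were seeded at 3.2 x 10^5 per well and kept 1 day at 37 °C in MEM without serum. Serial compound dilutions were added and cells incubated a further 48 h. The MTT read-out was absorbance at 550 nm minus 650 nm, and CC50 was taken from a dose-response fit.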

[35] = Cytotoxicity against MDCK cells assessed as reduction in cell viability after 24 to 72 hrs by MTT assay; conditions: dog
[36] = system: Influenza A virus; test: microbe, parasite or virus in culture; conditions: MDCK, 18 h
[37] = Cytotoxicity against MDCK cells assessed as reduction in cell viability after 48 hrs by trypan blue staining based method; design: species or system Canis lupus familiaris; conditions: dog
Outline: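 MDCK cells, 3.2 x 10^5 per well, were grown 24 h and then exposed to serial compound dilutions under the same conditions as the MTT test. At 48 h, cells were washed, trypsinised and stained with Trypan blue, and viable and dead cells were counted by phase-contrast microscopy.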

COc1ccc2cc(C(CC(=O)O)CC(=O)O)ccc2c1
inhibition (active/not active) [1]: inactive | Tm [2]: 25 to 45 °C | Ki [3]: 0.8 µM

COc1ccc2cc(-c3c(C(=O)[O-])cccc3C(=O)[O-])ccc2c1.[Na+].[Na+]
IC50 [4]: 2 µM | Activity [5]: Non-Toxic | inhibition (active/not active) [1]: Active | IC50 [6]: 20 µM | Survival [7]: 70% | selectivity ratio at 48 h [8]: 4480 to 5200 | Ki [9]: 30 µM | IC50 [10]: 2.9 µM | Activity [11]: Active | fold change (FC) [12]: 6 | Activity [13]: Dose-dependent effect | IC50 [14]: 0.03 µM | inhibition [15]: Dose-dependent effect | Ki [16]: 0.097 µM | selectivity ratio at 18 h [17]: 7220 | selectivity ratio [18]: 10 | Activity [19]: >=95% | selectivity ratio at 18 h [20]: 520 | Tm [21]: 46 °C | Activity [22]: Active | fold change (FC) [23]: 120 | IC50 [24]: 25 µM | IC50 [25]: 1.8 µM | IC50 [26]: 7 µM | inhibition [27]: Active | selectivity ratio at 18 h [28]: 650 | IC50 [29]: 19 µM | selectivity ratio at 18 h [30]: 684 | Ratio IC50 [31]: 5 | Activity [32]: 5%

COc1ccc2cc([C@H](C)C(=O)O)ccc2c1 [NAPROXEN]
inhibition (active/not active) [1]: inactive | inhibition [33]: inactive | selectivity ratio at 48 h [8]: 87 | IC50 [10]: 16 µM | fold change (FC) [12]: 2 | CC50 at 48 h [34]: 1400 µM | Ki [16]: 0.25 µM | Activity [19]: 85% | selectivity ratio at 18 h [20]: 12.5 | Tm [21]: 41 °C | CC50 [35]: 1400 µM | IC50 [36]: 120 µM | IC50 [24]: 112 µM | inhibition [27]: inactive | CC50 at 48 h [37]: 1000 µM | selectivity ratio at 18 h [28]: 12 | IC50 [29]: 100 µM | selectivity ratio at 18 h [30]: 14
